Results published in ChEMBL document CHEMBL4219055, “Structure-based design, synthesis, and biological evaluation of imidazo[1,2-b]pyridazine-based p38 MAP kinase inhibitors” (Bioorg Med Chem, 2018).
Values after ≈ are worked out from the molar mass of the structure shown.

What was measured:
[1] = Aqueous solubility in pH 6.8 buffer solution by HPLC analysis; type: physicochemical
[2] = Metabolic stability in rat liver microsomes at 1 uM after 20 mins in presence of NADPH by HPLC analysis; type: ADME, microsome
[3] = Metabolic stability in human liver microsomes at 1 uM after 20 mins in presence of NADPH by HPLC analysis; type: ADME, microsome
[4] = Retention time in human liver microsomes at 1 uM by HPLC analysis; type: ADME, microsome
Summary of the method: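 Incubated for 30 min with human liver microsomes. Parent and metabolites were analysed by HPLC and LC/MSⁿ, giving retention times, [M+H]⁺ and major fragment ions.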

[5] = Cmax in Crl:CD(SD) rat at 3 mg/kg, po by LC-MS/MS analysis; type: ADME, organism-based; parameters: dose 3 mg/kg, route oral; settings: in vivo
Summary of the method: (§1)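 Rats were dosed i.v. at 0.2 mg/kg and p.o. at 3.0 mg/kg. Oral dosing was a suspension in 0.5% methyl cellulose or in corn oil, depending on the compound. Vd and CL came from i.v. dosing. Values are means of three animals.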

[6] = Tmax in Crl:CD(SD) rat at 3 mg/kg, po by LC-MS/MS analysis; type: ADME, organism-based; settings: in vivo; summary of the method: as §1
[7] = AUC in Crl:CD(SD) rat at 3 mg/kg, po by LC-MS/MS analysis; type: ADME, organism-based; settings: in vivo
Summary of the method: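 Rats dosed orally at 3.0 mg/kg as a suspension in either 0.5% methyl cellulose or corn oil, depending on the compound. […] AUCpo is reported as ng·h/mL and is the mean of measurements in three animals.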

[8] = MRT in Crl:CD(SD) rat at 3 mg/kg, po by LC-MS/MS analysis; type: ADME, organism-based; settings: in vivo; summary of the method: as §1
[9] = Volume of distribution in Crl:CD(SD) rat at 0.2 mg/kg, iv by LC-MS/MS analysis; type: ADME, organism-based; settings: in vivo; summary of the method: as §1
[10] = Clearance in Crl:CD(SD) rat at 0.2 mg/kg, iv by LC-MS/MS analysis; type: ADME, organism-based; settings: in vivo; summary of the method: as §1
[11] = Oral bioavailability in Crl:CD(SD) rat at 3 mg/kg by LC-MS/MS analysis; type: ADME, organism-based; settings: in vivo; summary of the method: as §1
[12] = pH 6.8 buffer solution, read-out: solubility

Structure (SMILES)	solubility [1, 12] [µg/mL]	remaining at 20 min, 1 µM [2] [µL/min/mg]	Stability [3] [µL/min/mg]	Retention_time [4] [min]	solubility ([1]; buffer)	Cmax [5] [ng/mL]	Tmax [6] [h]	AUC [7] [ng·h/mL]	MRT [8] [h]	Vd [9] [L/kg]	clearance [10] [mL/min/kg]	bioavailability [11] [%]
Cc1cc(-c2nc3cccnn3c2-c2ccnc(NC(=O)c3cccnc3)c2)ccc1F	0.92 (≈ 2.17 µM)	71										
Cc1cc(C(=O)Nc2cc(-c3c(-c4ccc(F)c(C)c4)nc4cccnn34)ccn2)ccn1	0.15 (≈ 0.342 µM)	65	132	33.4								
Cc1cc(-c2nc3cccnn3c2-c2ccnc(NC(=O)c3ccc(C)[n+]([O-])c3)c2)ccc1F	2.4 (≈ 5.28 µM)	23										
Cc1ccc(C(=O)Nc2cc(-c3c(-c4ccc(F)c(C)c4)nc4cccnn34)ccn2)cn1	0.38 (≈ 0.867 µM)	53										

Next, values leading:

solubility [1, 12] [µg/mL]	remaining at 20 min, 1 µM [2] [µL/min/mg]	Stability [3] [µL/min/mg]	Retention_time [4] [min]	solubility ([1]; buffer)	Cmax [5] [ng/mL]	Tmax [6] [h]	AUC [7] [ng·h/mL]	MRT [8] [h]	Vd [9] [L/kg]	clearance [10] [mL/min/kg]	bioavailability [11] [%]	Structure (SMILES)
0.75 (≈ 1.77 µM)	75	177										Cc1cc(-c2nc3cccnn3c2-c2ccnc(NC(=O)c3ccncc3)c2)ccc1F
				Insoluble	190	1.67	2130	5.63	1.38	10	42.6	Cc1cc(-c2nc3cccnn3c2-c2ccnc(NC(=O)c3cc[n+]([O-])c(C)c3)c2)ccc1F.O=S(=O)(O)O
0.91 (≈ 2 µM)	16		23		75	2	703	5.32	1.38	10	13.5	Cc1cc(-c2nc3cccnn3c2-c2ccnc(NC(=O)c3cc[n+]([O-])c(C)c3)c2)ccc1F
